The sample as a whole holds a higher share of hits than the screen did.
Dynein cargo inh = inhibitors of GR-EGFP nuclear translocation, primary screen, dynein cargo transport inhibitor project, imaging, high-content, 3617.4 mouse cells | z-score, hits read low | 220,000 tested, 0.47% active | test concentration mostly 20 µM; stimulated with dexamethasone, 1 µM; stronger effect = lower value | AID 1381, 2008;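 active means plate z-score of nuclear minus cytoplasmic receptor signal below a set negative limit, without overly bright fluorescence or cell loss, cut at about -3.5 in these data, passing the limit was not always enough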;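 further: z-score of nuclear minus cytoplasmic ring GR-EGFP intensity difference per well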
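Also added: dexamethasone, 1.0 µM final. Medium: tet-free, stripped-serum medium. Detection: fixed, Hoechst-stained cells imaged at 10x for EGFP. Read-out: nuclear-to-cytoplasmic GR-EGFP distribution per well. Times: induction 48 h, compound 1 h, agonist 30 min.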
p-CIP stab down = p/CIP-EGFP fusion destabilizers, primary screen, fluorescence, F442A cells | Q05BA5 | decrease of EGFP signal, % at 10 µM | 16 h | 290,000 tested, 0.01% active;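 active means EGFP signal decrease of at least 30% at 10 µM or well 3 SD below plate mean, unless failing retest; inactive means the rest, including hits failing retest or dose response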
Target sequence (Q05BA5 1-1403): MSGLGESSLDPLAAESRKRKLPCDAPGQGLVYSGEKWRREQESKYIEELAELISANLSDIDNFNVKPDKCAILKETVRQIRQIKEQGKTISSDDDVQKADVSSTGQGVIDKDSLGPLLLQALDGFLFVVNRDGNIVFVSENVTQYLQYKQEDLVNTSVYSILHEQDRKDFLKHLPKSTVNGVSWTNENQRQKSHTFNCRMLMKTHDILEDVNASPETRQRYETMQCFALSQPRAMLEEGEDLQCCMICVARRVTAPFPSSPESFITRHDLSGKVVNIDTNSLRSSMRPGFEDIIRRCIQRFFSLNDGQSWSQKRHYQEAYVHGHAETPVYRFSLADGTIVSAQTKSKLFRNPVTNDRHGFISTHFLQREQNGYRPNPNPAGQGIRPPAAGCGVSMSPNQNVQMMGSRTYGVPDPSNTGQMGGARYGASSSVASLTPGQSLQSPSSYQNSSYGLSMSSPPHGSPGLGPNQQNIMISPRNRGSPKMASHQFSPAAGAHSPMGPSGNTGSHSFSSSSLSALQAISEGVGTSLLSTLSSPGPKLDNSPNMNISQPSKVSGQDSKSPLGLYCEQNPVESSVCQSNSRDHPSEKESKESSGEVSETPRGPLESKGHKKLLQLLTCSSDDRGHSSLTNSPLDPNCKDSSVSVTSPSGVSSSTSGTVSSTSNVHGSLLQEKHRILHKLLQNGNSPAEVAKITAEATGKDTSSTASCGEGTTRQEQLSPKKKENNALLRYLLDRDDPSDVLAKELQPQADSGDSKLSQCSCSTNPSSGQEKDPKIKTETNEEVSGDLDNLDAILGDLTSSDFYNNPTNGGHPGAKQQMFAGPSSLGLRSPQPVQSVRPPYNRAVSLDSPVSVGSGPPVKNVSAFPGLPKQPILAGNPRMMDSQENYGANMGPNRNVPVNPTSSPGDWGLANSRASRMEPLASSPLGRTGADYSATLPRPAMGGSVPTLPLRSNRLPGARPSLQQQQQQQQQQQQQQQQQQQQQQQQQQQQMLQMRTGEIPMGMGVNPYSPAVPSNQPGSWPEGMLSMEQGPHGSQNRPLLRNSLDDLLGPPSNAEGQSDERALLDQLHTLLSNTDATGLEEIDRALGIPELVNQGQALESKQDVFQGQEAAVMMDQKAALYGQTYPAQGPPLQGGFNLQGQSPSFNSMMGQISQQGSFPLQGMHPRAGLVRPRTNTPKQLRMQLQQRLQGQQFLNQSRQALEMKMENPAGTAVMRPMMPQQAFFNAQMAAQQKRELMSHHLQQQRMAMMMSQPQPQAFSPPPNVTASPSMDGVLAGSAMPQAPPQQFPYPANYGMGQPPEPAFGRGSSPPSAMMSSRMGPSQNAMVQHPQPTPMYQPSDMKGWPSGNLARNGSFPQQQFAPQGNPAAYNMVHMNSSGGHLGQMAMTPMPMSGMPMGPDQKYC
ABCB6 inh MLPCN = ABCB6 transporter inhibitors, primary screen, K562-ABCB6 cells, flow cytometry, MLPCN library | AID 602162, 2011 | 360,000 tested, 0.19% active | K562-ABCB6 porphyrin accumulation, 1 h; stronger effect = lower value | ATP-binding cassette sub-family B member 6 (Homo sapiens), Q9NP58 | fluorescence ratio to DMSO, % at 10 µM;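 active means fluorescence ratio to DMSO below 75%, the collection mean minus 3 SD; inconclusive means too few cells collected in the well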;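 further: signal is porphyrin accumulated inside mitochondria; 100% equals median channel fluorescence of DMSO control wells; lower ratio means ABCB6 inhibition with less porphyrin fluorescence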
KCC2 mod = KCC2 cotransporter modulators, thallium flux, primary screen, cell-based, HEK293 KCC2, FluoZin-2 fluorescence, MLSMR; B-score of Tl+ flux slope (higher = more flux/activation; lower = inhibition) at 10 µM; KCC2 cells, thallium flux FluoZin-2 fluorescence; Solute carrier family 12 member 5 (Homo sapiens), Q9H2X9; 190,000 tested, 2.2% active;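 active means thallium flux slope and its plate-corrected score both differing from the plate sample mean at a set confidence after two filtering rounds, in either direction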;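 further: slope of fluorescence scaled to starting intensity during 10 to 20 s after thallium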
V-ATPase pHluor = regulators of yeast V-ATPase proton pumping, primary screen, pHLuorin cytosolic pH fluorescence | response, % at 10 µM | S. cerevisiae | 350,000 tested, 0.37% active; in the data active means response mostly above about 7.3%, no sharp cut-off; inactive means mostly below about 5.4%; further: actives read high
KCC2 sec1 = KCC2 modulators in sodium-free buffer, confirmation, cell-based, HEK293 KCC2, thallium flux, secondary assay; shares compounds with KCC2 mod; FluoZin2 fluorescence; stronger effect = higher value; normalised thallium flux (F/F0 slope) at 10 µM; 3,700 tested, 15% active; AID 1713, 2009;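 active means thallium flux slope above the same plate's solvent-only control mean plus 3 SD; inconclusive means the two replicate wells disagree; inactive means no significant difference from solvent-only control wells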
KCC2 bumet counter = thallium flux persisting under bumetanide in KCC2 cells, confirmation, counter-screen for KCC2 modulator project, cell-based, HEK293 KCC2, FluoZin2, secondary assay 3. normalized thallium flux at 10 µM. 3,700 tested, 49% active. shares compounds with KCC2 mod. HEK293-KCC2 + bumetanide/ouabain; stronger effect = higher value;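 active means thallium entry rate above the same plate's blocked-transporter control wells by more than 3 SD; inconclusive means the two repeat wells disagree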;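 further: raw slope of fluorescence over initial fluorescence between 10 and 20 s after thallium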
KCC2 sec2 = KCC2 modulators without ouabain present, confirmation, cell-based, HEK293 KCC2, thallium flux, FluoZin2, secondary assay 2. shares compounds with KCC2 mod. thallium flux FluoZin2 fluorescence; actives lie on both sides; F/F0 rise rate, 10–20 s post-thallium. normalized thallium flux at 10 µM. 3,700 tested, 23% active. AID 1715, 2009;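 active means thallium flux slope more than 3 SD above or below the plate's solvent-only control mean, mostly below; inconclusive means the two repeat wells disagreed; inactive means no significant shift from solvent-only controls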;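 further: raw slope with 0.1% DMSO as baseline and bumetanide as block control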
HEK counter1 = thallium flux modulation in parental HEK cells, confirmation, counter-screen for KCC2 modulator project, cell-based, counterscreen 1 | 3,700 tested, 46% active | thallium flux rate (normalised fluorescence) at 10 µM | HEK293 parental cells, thallium flux FluoZin2, ouabain; baseline-ratio fluorescence slope, 10–20 s after thallium | shares compounds with KCC2 mod;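 active means thallium flux rate significantly above the same plate's solvent-only control wells, beyond their mean plus 3 SD; inconclusive means the two replicate wells gave conflicting results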
KCC2 ouabain = KCC2 inhibitors and activators, ouabain retest, confirmation, HEK-KCC2 cells; shares compounds with KCC2 mod; HEK293-KCC2, thallium flux FluoZin2 fluorescence; bidirectional: low = inhibitor, high = activator; raw Tl+ flux slope (below DMSO = inhibition, above = activation) at 10 µM; 3,700 tested, 48% active; AID 1717, 2009;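 active means thallium flux slope beyond 3 SD from same-plate DMSO control mean in most replicates, usually higher, sometimes lower; inconclusive means repeat tests gave conflicting results; inactive means no significant difference from controls in most replicates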;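 further: slope of initial-normalized fluorescence between seconds 10 and 20 after thallium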
HEK counter2 = native HEK Tl+ uptake effects, second counter-screen – HEK cells, counterscreen 2, counter-screen for KCC2 modulator project, confirmation; shares compounds with KCC2 mod; HEK293 parental, thallium flux FluoZin-2 fluorescence slope; thallium flux slope at 10 µM; 3,700 tested, 33% active; AID 1718, 2009;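 active means thallium flux slope above the same plate's solvent-control mean plus 3 SD in both duplicate wells; inconclusive means duplicate wells that disagreed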;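 further: run without ouabain in cells lacking the KCC2 cotransporter; slope of fluorescence scaled to its starting value between 10 and 20 s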
An asterisk follows results filed as active; ? = inconclusive; nt = not tested or not shown.

SMILES | Dynein cargo inh | p-CIP stab down | ABCB6 inh MLPCN | KCC2 mod | V-ATPase pHluor | KCC2 sec1 | KCC2 bumet counter | KCC2 sec2 | HEK counter1 | KCC2 ouabain | HEK counter2
Brc1ccc(-c2csc(Nc3nc(-c4ccc(Br)cc4)cs3)n2)cc1 | -0.95 | -3 | 97 | 19* | 0 | 0.01 | 0.025* | 0.035 | 0.014* | 0.027 | 0.012*
CCCOc1cccc(-c2cc(C(=O)NN)c3ccccc3n2)c1 | 1.8 | -6 | 94 | 22* | 4 | 0.0065 | 0.0044 | 0.029 | 0.0073 | 0.019 | 0.0096
Cc1ccc(C)c2sc(NC(=O)c3nc4ccccc4s3)nc12 | -0.47 | -4 | 97 | 60* | -7 | 0.014* | 0.033* | 0.035 | 0.059* | 0.036* | 0.015*
Nc1nc(-c2ccc(Br)cc2)cs1 | -0.15 | 0 | 93 | -1.7 | 2 | nt | nt | nt | nt | nt | nt
CCc1ccc(Nc2nnc(SCc3cc(=O)n4ccsc4n3)s2)cc1 | 0.33 | -11 | 91 | -8.5* | -1 | 0.0085 | 0.0055 | 0.021* | 0.0057 | 0.011* | 0.0094
CC1(c2nnnn2Cc2ccccc2)CCC(=O)N1Cc1cccs1 (stereo not given) | nt | nt | 102 | nt | nt | nt | nt | nt | nt | nt | nt
COc1cc(/C=N/NC(=O)c2c(C)nnn2-c2nonc2N)ccc1O | 0.71 | -3 | 95 | 4.7* | 0 | 0.0096 | 0.0048 | 0.031 | 0.0087 | 0.019 | 0.011
COc1cccc(/C=N/NC(=O)CSc2cccc3cccnc23)c1 | 0.082 | -20 | 100 | 28* | 4 | 0.011 | 0.03* | 0.035 | ? | 0.03* | 0.012
O=C1/C(=C\c2ccco2)NC(=S)N1c1ccccc1 | -0.69 | -26 | 115 | 15* | -3 | 0.015* | 0.033* | 0.034 | 0.018* | ? | 0.013*
N#C/C(=C(/O)c1ccc(F)cc1)c1nc2ccccc2s1 | -0.84 | -4 | 100 | -4.8* | 1 | 0.0073 | 0.0058 | 0.032 | 0.0059* | 0.016* | 0.0096
Cc1cc(=O)[nH]c(SCC(=O)Nc2ccc(Br)cc2)c1C#N | 0.19 | -31 | 99 | -2.9* | -2 | 0.0058 | 0.0037 | 0.023* | 0.006* | 0.015* | ?
CN(C)S(=O)(=O)c1cccc(N=C2NN=C(c3ccccc3)CS2)c1 | 0.66 | -2 | nt | 0.081 | nt | nt | nt | nt | nt | nt | nt
CCCn1c(=S)[nH]c2cc(C(=O)N3CCN(C(=O)OCC)CC3)ccc2c1=O | nt | -9 | 99 | nt | 0 | nt | nt | nt | nt | nt | nt
COc1cccc(C(=O)COC(=O)COc2c(C)cc(C)cc2C)c1 | nt | nt | 95 | nt | -2 | nt | nt | nt | nt | nt | nt
O=C(Nc1nnc(SCc2ccc(F)cc2)s1)c1ccccn1 | -0.3 | -8 | 96 | 44* | 3 | 0.0066 | 0.039* | ? | 0.036* | 0.036* | 0.027*
O=c1[nH]ncc(N/N=C/c2ccccc2)c1Cl | -0.65 | -5 | 99 | nt | -4 | 0.0075 | 0.0056* | 0.029 | 0.0079 | 0.017 | 0.0095
CCC(=O)N1CCc2cc(Br)cc(S(=O)(=O)CCC(=O)NCC3CCCO3)c21 (stereo not given) | -0.74 | -2 | 103 | 0.93 | 0 | nt | nt | nt | nt | nt | nt
CCCCCC(=O)NC(=S)Nc1ccc(Cl)cn1 | -0.34 | 4 | 99 | 8.3* | 3 | 0.0065 | 0.013* | 0.035 | 0.016* | ? | 0.018*
CCCNC(=O)c1ccc(Cl)cc1Cl | -0.51 | -10 | 94 | -0.064 | 0 | nt | nt | nt | nt | nt | nt
Cc1nc2c(OCCOc3ccc(F)cc3)cccn2c1N(C)C(=O)CCC1CCCC1 | nt | nt | 90 | nt | nt | nt | nt | nt | nt | nt | nt
CC(NC(=O)c1ccnc(C(C)(C)C)c1)c1ccccc1 (stereo not given) | -0.29 | 0 | 84 | 0.55 | 0 | 0.019 | ? | ? | 0.0071 | 0.015 | 0.0094
NC1(CO)COC(c2ccccc2)OC1 (stereo not given) | nt | nt | 101 | nt | 0 | nt | nt | nt | nt | nt | nt
CSc1ccccc1C(=O)N1CCCC(CNC(=O)c2ccc(F)cc2)C1 (stereo not given) | nt | -12 | 96 | nt | 0 | nt | nt | nt | nt | nt | nt
CN(C(=O)c1ccnn1C)C1CCCN(Cc2ccccc2F)C1 (stereo not given) | nt | -4 | 98 | nt | -2 | nt | nt | nt | nt | nt | nt
CN(Cc1ccccc1)C(=O)COC(=O)c1cncc(Br)c1 | -0.77 | 17 | 89 | -0.88 | 6 | nt | nt | nt | nt | nt | nt
CCN(CC)c1c([N+](=O)[O-])ncn1C | 0.2 | -17 | 94 | nt | 2 | 0.011 | 0.0062 | 0.034 | ? | 0.019 | ?
S=C(NCCc1ccccc1)NC1CCCCCC1 | -0.23 | -15 | 97 | -4.2* | -1 | 0.0058* | ? | 0.029 | 0.0065 | ? | 0.011
NC(=O)Oc1cccc(OC(N)=O)c1 | 0.51 | 10 | 99 | -0.053 | 2 | nt | nt | nt | nt | nt | nt
COc1cc(C(=O)OCC(=O)c2cc(C)n(C)c2C)cc(OC)c1OC | -0.44 | -5 | 89 | 6.7* | -1 | 0.01 | 0.0071 | 0.032 | 0.0078 | 0.022 | 0.01
